Results as given in ChEMBL document CHEMBL1139081, “Rational design, synthesis, and structure-activity relationship of benzoxazolones: new potent mglu5 receptor antagonists based on the fenobam structure” (Bioorg Med Chem Lett, 2007).
Each block holds one compound with its values, some of them ahead of it.

Tests used:
[1] = molecular target: T1, Metabotropic glutamate receptor 5 (Homo sapiens, UniProt P41594); experiment: Binding affinity to mGluR5
[2] = molecular target: T1, Metabotropic glutamate receptor 5; experiment: Antagonist activity at mGluR5 assessed as inhibition of Ca2+ […] by FLIPR; assay type: functional
[3] = Half life in rat; assay type: ADME, organism-based; settings: in vivo
[4] = Clearance in rat; assay type: ADME, organism-based; settings: in vivo
Mus musculus = species: Mus musculus; experiment: Decrease in stress-induced hyperthermia in NMRI mouse; assay type: functional; settings: read-out: MED
Summary of the method: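 Stress-induced hyperthermia model of anxiety in NMRI mice, read as change in temperature (DT). Oral dosing at 10 and 30 mg/kg, vehicle 0.3% Tween 80 in 0.9% NaCl, 60 min pre-treatment. Each group compared to vehicle by independent t-test.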

[5] = Ratio of drug level in brain to plasma in rat after 3 hrs; assay type: ADME; settings: brain and plasma
Summary of the method: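 Blood/brain partitioning checked 3 h after administration as brain-to-plasma concentration ratio; cerebrospinal fluid concentration also measured, expressed as percentage of plasma concentration.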

[6] = Volume of distribution in rat; assay type: ADME, organism-based; settings: in vivo
[7] = Oral bioavailability in rat; assay type: ADME, organism-based; settings: in vivo

T1 sequence (P41594 whole entry): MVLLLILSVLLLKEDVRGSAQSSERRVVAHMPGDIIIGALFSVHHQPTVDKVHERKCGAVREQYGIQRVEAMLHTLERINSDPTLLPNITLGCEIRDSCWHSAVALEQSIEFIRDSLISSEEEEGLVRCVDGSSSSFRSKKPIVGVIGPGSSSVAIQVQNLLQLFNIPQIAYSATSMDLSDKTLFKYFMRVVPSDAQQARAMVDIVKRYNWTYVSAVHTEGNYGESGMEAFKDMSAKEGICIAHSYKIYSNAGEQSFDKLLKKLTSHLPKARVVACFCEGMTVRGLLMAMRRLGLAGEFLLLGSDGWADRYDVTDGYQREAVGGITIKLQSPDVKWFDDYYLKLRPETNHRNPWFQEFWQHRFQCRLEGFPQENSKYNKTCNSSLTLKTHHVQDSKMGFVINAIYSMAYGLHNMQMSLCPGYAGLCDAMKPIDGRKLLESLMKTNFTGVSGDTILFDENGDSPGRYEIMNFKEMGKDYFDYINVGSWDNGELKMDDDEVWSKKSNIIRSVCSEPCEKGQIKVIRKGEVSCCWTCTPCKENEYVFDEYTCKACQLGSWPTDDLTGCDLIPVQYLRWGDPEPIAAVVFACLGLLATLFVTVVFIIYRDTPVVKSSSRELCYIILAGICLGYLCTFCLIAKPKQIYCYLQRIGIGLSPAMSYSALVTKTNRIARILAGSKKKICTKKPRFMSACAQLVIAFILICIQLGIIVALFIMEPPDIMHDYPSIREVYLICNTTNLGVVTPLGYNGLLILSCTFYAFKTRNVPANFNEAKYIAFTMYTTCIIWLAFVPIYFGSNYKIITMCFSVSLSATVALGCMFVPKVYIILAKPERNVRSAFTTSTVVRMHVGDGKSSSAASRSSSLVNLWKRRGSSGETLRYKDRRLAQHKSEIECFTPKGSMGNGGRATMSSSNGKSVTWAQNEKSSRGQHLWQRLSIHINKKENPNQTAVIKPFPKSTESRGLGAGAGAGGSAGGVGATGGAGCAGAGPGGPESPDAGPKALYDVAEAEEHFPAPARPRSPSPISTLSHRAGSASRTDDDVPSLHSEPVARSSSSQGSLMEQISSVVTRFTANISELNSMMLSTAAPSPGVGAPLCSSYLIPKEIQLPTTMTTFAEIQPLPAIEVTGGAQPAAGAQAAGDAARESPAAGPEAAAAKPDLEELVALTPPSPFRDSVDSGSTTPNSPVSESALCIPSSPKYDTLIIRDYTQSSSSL

Ki [1]: 68 nM
IC50 [2]: 195 nM
SMILES: O=C(Nc1cccc(Cl)c1)c1cccc2oc(=O)[nH]c12

Ki [1]: 2900 nM
SMILES: O=C1COc2cccc(C(=O)Nc3cccc(Cl)c3)c2N1

Ki [1]: > 10000 nM
SMILES: CC(=O)Nc1ccccc1C(=O)Nc1cccc(Cl)c1

Ki [1]: 3900 nM
SMILES: O=C(Nc1cccc(Cl)c1)c1cccc2cc[nH]c12

Ki [1]: 56 nM
IC50 [2]: 94 nM
SMILES: O=C(Nc1cccc(Br)c1)c1cccc2oc(=O)[nH]c12

Ki [1]: 109 nM
IC50 [2]: 104 nM
SMILES: Cc1cccc(NC(=O)c2cccc3oc(=O)[nH]c23)c1

Ki [1]: > 10000 nM
SMILES: O=C(Nc1cc(Cl)cc(Cl)c1)c1cccc2oc(=O)[nH]c12

Ki [1]: 327 nM
SMILES: N#Cc1cccc(NC(=O)c2cccc3oc(=O)[nH]c23)c1

Ki [1]: 250 nM
SMILES: Cc1nc(NC(=O)c2cccc3oc(=O)[nH]c23)cs1

Ki [1]: > 10000 nM
SMILES: O=C(Nc1cccc(Cl)c1)c1cccc2nc[nH]c12

half-life [3]: 13.2 min
Ki [1]: 95 nM
clearance [4]: 8.2 mL/min/kg
Kp at 3 h [5]: 0.06
Vd [6]: 0.18 L/kg
bioavailability [7]: 64%
IC50 [2]: 60 nM
SMILES: Cc1cccc(NC(=O)c2cccc3oc(=O)[nH]c23)n1
minimal effective dose (Mus musculus): 10 mg/kg

Ki [1]: 3900 nM
SMILES: COc1cccc(NC(=O)c2cccc3oc(=O)[nH]c23)c1

The next lines start with the compound.

SMILES: O=C(Nc1cccc(Cl)c1)c1cccc2[nH]c(=O)oc12
Ki [1]: > 10000 nM

SMILES: O=C1Cc2cccc(C(=O)Nc3cccc(Cl)c3)c2N1
Ki [1]: 397 nM

SMILES: O=C(Nc1cccc(Cl)c1)c1cccc2[nH]c(=O)[nH]c12
Ki [1]: 3900 nM

SMILES: Cn1c(=O)[nH]c2c(C(=O)Nc3cccc(Cl)c3)cccc21
Ki [1]: > 10000 nM

SMILES: O=C(Nc1cccc(Cl)c1)c1cccc2nn[nH]c12
Ki [1]: > 10000 nM

SMILES: O=C(Nc1ccccc1)c1cccc2oc(=O)[nH]c12
Ki [1]: 2200 nM

SMILES: Cc1nccc(NC(=O)c2cccc3oc(=O)[nH]c23)n1
Ki [1]: 1970 nM

SMILES: O=C(Nc1cccc(C(F)(F)F)c1)c1cccc2oc(=O)[nH]c12
Ki [1]: 485 nM

SMILES: O=C(Nc1ccccc1Cl)c1cccc2oc(=O)[nH]c12
Ki [1]: > 10000 nM

SMILES: O=C(Nc1ccc(Cl)cc1)c1cccc2oc(=O)[nH]c12
Ki [1]: 3800 nM

SMILES: Cc1cc(NC(=O)c2cccc3oc(=O)[nH]c23)ccn1
Ki [1]: 3100 nM

SMILES: O=C(Nc1ccccn1)c1cccc2oc(=O)[nH]c12
Ki [1]: 251 nM
